Test results reported in ChEMBL document CHEMBL3739264, “Synthesis and bio-evaluation of novel quinolino-stilbene derivatives as potential anticancer agents” (Bioorg Med Chem, 2015).
pIC50: −log10 of the molar value. The source made the active and inactive calls. No cut-off for these calls is given here.

Key:
HeLa [1] = experiment: Antiproliferative activity against human HeLa cells after 72 hrs by SRB assay; format: functional, cell-based
Summary of the method: (§1)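 Cells seeded at 4,000-5,000/well for 16 h, then exposed 72 h to serial dilutions of compound in DMSO; sham DMSO as 100% and TCA-treated wells as 0%. Fixed in 10% TCA at 4°C for 1 h, stained with 0.4% SRB for 30 min, dye solubilised in 10 mmol Tris pH 10.5, read at 540 nm. IC50 from sigmoidal dose-response curves; two biological replicates, four technical each.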

MDA-MB-231 [2] = experiment: Cell cycle arrest in human MDA-MB-231 cells assessed as accumulation at G0-G1 phase at 6 uM after 24 hrs by flow cytometry analysis relative to control; format: functional
Summary of the method: (§2)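 About 1 × 10^6 cells per plate seeded overnight, then treated with compound and harvested at set times. Cells fixed in 75% ethanol at -20°C for 12-24 h and stained 1 h with 100 µg/ml PI, 100 µg/ml RNase A and 0.3% NP-40 in PBS. DNA content measured by flow cytometry; phase fractions compared with sham-treated cells.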

MDA-MB-231 [3] = experiment: Cell cycle arrest in human MDA-MB-231 cells assessed as accumulation at G0-G1 phase at 6 uM after 48 hrs by flow cytometry analysis relative to control; format: functional; summary of the method: as §2
[4] = Cell cycle arrest in human MCF10A cells assessed as accumulation at sub-G1 phase at 6 uM after 24 hrs by flow cytometry analysis relative to control; format: functional, cell-based; conditions: MCF-10A; summary of the method: as §2
Tubulin (Homo sapiens) = Tubulin (Homo sapiens) (UniProt P68371+Q9H4B7+P0DPH7+P68366+Q13509+Q71U36+P04350+Q3ZCM7+P07437+P68363+Q9BQE3+Q6PEY2+Q13885+Q9BVA1+Q9BUF5); experiment: Inhibition of tubulin (unknown origin) polymerization at 6 to 12 uM measured every 1 min for 1 hr by automated plate reader analysis; format: protein-complex assay
Summary of the method: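 Cell-free assay: 4 mg/ml tubulin in 80 mM PIPES, 2 mM MgCl2, 0.5 mM EGTA, 1 mM GTP, 10% glycerol, pH 6.9, added to wells with ligand pre-warmed 2-3 min at 37°C. A340 read every min for 1 h.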

HeLa [5] = experiment: Cell cycle arrest in human HeLa cells assessed as accumulation at G0-G1 phase at 6 uM after 48 hrs by flow cytometry analysis relative to control; format: functional; summary of the method: as §2
HeLa [6] = experiment: Cell cycle arrest in human HeLa cells assessed as accumulation at S phase at 6 uM after 12 hrs by flow cytometry analysis relative to control; format: functional; summary of the method: as §2
HeLa [7] = experiment: Cell cycle arrest in human HeLa cells assessed as accumulation at G0-G1 phase at 6 uM after 24 hrs by flow cytometry analysis relative to control; format: functional; summary of the method: as §2
HeLa [8] = experiment: Cell cycle arrest in human HeLa cells assessed as accumulation at G2/M phase at 6 uM after 24 hrs by flow cytometry analysis relative to control; format: functional; summary of the method: as §2
HeLa [9] = experiment: Cell cycle arrest in human HeLa cells assessed as accumulation at G0-G1 phase at 6 uM after 72 hrs by flow cytometry analysis relative to control; format: functional; summary of the method: as §2
HeLa [10] = experiment: Induction of apoptosis in human HeLa cells assessed as popcorn like morphology at 6 uM after 48 hrs by time lapse microscopy analysis; format: functional, cell-based
Summary of the method: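 Treated HeLa cells were followed by time-lapse microscopy, with images taken at set time points.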

HeLa [11] = experiment: Cell cycle arrest in human HeLa cells assessed as accumulation at G2/M phase at 6 uM after 48 hrs by flow cytometry analysis relative to control; format: functional; summary of the method: as §2
[12] = Cell cycle arrest in human MCF10A cells assessed as accumulation at S phase at 6 uM after 48 hrs by flow cytometry analysis relative to control; format: functional, cell-based; conditions: MCF-10A; summary of the method: as §2
MDA-MB-231 [13] = experiment: Cell cycle arrest in human MDA-MB-231 cells assessed as accumulation at G0-G1 phase at 6 uM after 12 hrs by flow cytometry analysis relative to control; format: functional; summary of the method: as §2
HeLa [14] = experiment: Induction of DNA damage in human HeLa cells at 6 uM after 48 hrs by immunostaining; format: functional, cell-based
Summary of the method: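 γH2A.X (phospho-Ser139) immunostaining, with HeLa at 6 µM for 24 or 48 h and MDA-MB468 at 1 µM. Cells on coverslips fixed and permeabilized in ice-cold methanol at -20°C. Blocked in 1% FBS, primary antibody 1:200 overnight at 4°C, then fluorophore-conjugated secondary 1 h. DNA counterstained with DRAQ5.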

HeLa [15] = experiment: Cell cycle arrest in human HeLa cells assessed as accumulation at G0-G1 phase at 6 uM after 12 hrs by flow cytometry analysis relative to control; format: functional; summary of the method: as §2
HeLa [16] = experiment: Cell cycle arrest in human HeLa cells assessed as accumulation at G2/M phase at 6 uM after 12 hrs by flow cytometry analysis relative to control; format: functional; summary of the method: as §2
HeLa [17] = experiment: Induction of apoptosis in human HeLa cells assessed as increase of PARP cleavage at 6 uM after 48 hrs by Western blot analysis; format: functional, cell-based
Summary of the method: (§3)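 HeLa cells were sham-treated or given 6 µM and collected at set times. Lysed on ice in Tris pH 7.4/NaCl/EDTA/1% Triton X-100 with PMSF and protease inhibitors. 30-40 µg protein run on 8 or 10% gels, blotted to PVDF, probed overnight at 4°C and detected by ECL. Band levels normalized to GAPDH.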

HeLa [18] = experiment: Decrease of Wee-1 level in human HeLa cells at 6 uM after 48 hrs by Western blot analysis
MDA-MB-231 [19] = experiment: Cell cycle arrest in human MDA-MB-231 cells assessed as accumulation at G2/M phase at 6 uM after 12 hrs by flow cytometry analysis relative to control; format: functional; summary of the method: as §2
[20] = Cell cycle arrest in human MCF10A cells assessed as accumulation at G0-G1 phase at 6 uM after 72 hrs by flow cytometry analysis relative to control; format: functional, cell-based; conditions: MCF-10A; summary of the method: as §2
MDA-MB-231 [21] = experiment: Cell cycle arrest in human MDA-MB-231 cells assessed as accumulation at sub-G1 phase at 6 uM after 48 hrs by flow cytometry analysis relative to control; format: functional
Summary of the method: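 Cells seeded overnight at about 1 × 10^6 per plate, treated next morning, and harvested at set times. Fixed in 75% ethanol at -20°C for 12-24 h, then stained 1 h in PBS with 0.3% NP-40, 100 µg/ml RNase A and 100 µg/ml propidium iodide. Phase distribution read from DNA content by flow cytometry against sham-treated cells.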

[22] = Cell cycle arrest in human MCF10A cells assessed as accumulation at S phase at 6 uM after 12 hrs by flow cytometry analysis relative to control; format: functional, cell-based; conditions: MCF-10A; summary of the method: as §2
MDA-MB-231 [23] = experiment: Cell cycle arrest in human MDA-MB-231 cells assessed as accumulation at G0-G1 phase at 6 uM after 72 hrs by flow cytometry analysis relative to control; format: functional; summary of the method: as §2
MDA-MB-231 [24] = experiment: Cell cycle arrest in human MDA-MB-231 cells assessed as accumulation at S phase at 6 uM after 24 hrs by flow cytometry analysis relative to control; format: functional; summary of the method: as §2
HeLa [25] = experiment: Cell cycle arrest in human HeLa cells assessed as accumulation at sub-G1 phase at 6 uM after 12 hrs by flow cytometry analysis relative to control; format: functional; summary of the method: as §2
MDA-MB-468 = experiment: Antiproliferative activity against human MDA-MB-468 cells after 72 hrs by SRB assay; format: functional, cell-based; conditions: MDA-MB-468, 72 h; summary of the method: as §1
HeLa [26] = experiment: Increase of cyclin-B level in human HeLa cells at 6 uM after 48 hrs by Western blot analysis; format: functional, cell-based; summary of the method: as §3

## FC(F)(F)c1cccc(/C=C\c2cc3ccccc3nc2Cl)c1
HeLa [1]
  pIC50: 5.55
MDA-MB-231 [2]
  Activity: 34%
MDA-MB-231 [3]
  Activity: 36.3%
[4]
  Activity: 7.3%
Tubulin (Homo sapiens)
  inhibition: Active
HeLa [5]
  Activity: 20.8%
HeLa [6]
  Activity: 8.9%
HeLa [7]
  Activity: 16.2%
HeLa [8]
  Activity: 56.9%
HeLa [9]
  Activity: 22.9%
HeLa [10]
  Activity: Active
HeLa [11]
  Activity: 23.9%
[12]
  Activity: 17.9%
MDA-MB-231 [13]
  Activity: 22.2%
HeLa [14]
  Activity: inactive
HeLa [15]
  Activity: 8%
HeLa [16]
  Activity: 78.9%
HeLa [17]
  Activity: Active
HeLa [18]
  Activity: Active
MDA-MB-231 [19]
  Activity: 47.4%
[20]
  Activity: 70.6%
MDA-MB-231 [21]
  Activity: 23.8%
[22]
  Activity: 52.9%
MDA-MB-231 [23]
  Activity: 34.6%
MDA-MB-231 [24]
  Activity: 10.8%
HeLa [25]
  Activity: 3.6%
MDA-MB-468
  pIC50: 5.43
HeLa [26]
  Activity: Active
